Where two headings read alike, the source gives them in different places.
How the values were obtained:
[1] = tested on: U87-malignant glioma (ATCC-HTB-14); test: MTT assay, cytotoxicity against U87-malignant glioma cells; format: cell-based, human; conditions: for viability at 10 µM / viability at 40 µM / viability at 80 µM / viability at 100 µM / viability at 150 µM: read-out: % cell viability U87; for IC50: read-out: IC50 (μM ± SEM U87)
How it was run: (§1)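 Cells grown in DMEM (4.5 g/L glucose, 10% FBS, 1% penicillin/streptomycin) at 37 °C, 5% CO₂. Seeded at 1 × 10³ cells/well and left 24 h to adhere. Test compound added at 10, 40, 80, 100 or 150 μM for 48 h (text also states MTT added 24 h post-dosing). MTT in PBS added for 3 h, formazan dissolved in DMSO for 30 min, OD read at 550 nm, % viability calculated from absorbance.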

[2] = MTT assay, cytotoxicity against normal HEK293 cells; format: cell-based, human; conditions: human, HEK293 cells
How it was run: as §1

[3] = tested on: human embryonic kidney HEK293 cell line; test: as above; format: cell-based; conditions: for cytotoxicity in noncancerous cells (HEK293): compared with malignant glioma U87 cells, 10-150 μM
How it was run: as §1

[4] = MTT assay, U87 malignant glioma cells, ± SEM

Compound	viability at 10 µM ([1]; Homo sapiens, Glioma cell) [%]	viability at 40 µM ([1]; Homo sapiens, Glioma cell) [%]	viability at 80 µM ([1]; Homo sapiens, Glioma cell) [%]	viability at 100 µM ([1]; Homo sapiens, Glioma cell) [%]	viability at 150 µM ([1]; Homo sapiens, Glioma cell) [%]	IC50 ([1]; Homo sapiens, Glioma cell) [µM]	viability at 48 h, 10 μM [2] [%]	viability at 48 h, 40 μM [2] [%]	viability at 48 h, 80 μM [2] [%]	viability at 48 h, 100 μM [2] [%]	viability at 48 h, 150 μM [2] [%]	cytotoxicity in noncancerous cells (HEK293) [3]	% cell viability U87 ([1]; concentration 10 (μM)) [%]	% cell viability U87 ([1]; concentration 40 (μM)) [%]	% cell viability U87 ([1]; concentration 80 (μM)) [%]	% cell viability U87 ([1]; concentration 100 (μM)) [%]	% cell viability U87 ([1]; concentration 150 (μM)) [%]	IC50 [1, 4] [µM]	% cell viability HEK293 ([3]; concentration 10 (μM)) [%]	% cell viability HEK293 ([3]; concentration 40 (μM)) [%]	also measured
COc1ccc(C=NNC(=O)COc2ccc(C=NNC(=O)C(C)c3ccc(CC(C)C)cc3)cc2)c(OC)c1 (stereo not shown) [5f, N′-(4-(2-(2-(2,4-Dimethoxybenzylidene)hydrazinyl)-2-oxoethoxy)benzylidene)-2-(4-isobutylphenyl)propanehydrazide]	54.1	44.2	38.7	29	21.6	24.2 ± 0.46	103	79.2	71.9	69.9	63.5	lower cytotoxicity	–	–	–	–	–	–	–	–	–
2-(4-Isobutyl phenyl)-N′-(4-(2-(2-(4-isopropylbenzylidene)hydrazinyl)-2-oxoethoxy)benzylidene)propanehydrazide [5s]	–	–	–	–	–	–	–	–	–	–	–	–	145.03	93.13	92.16	78.36	69.18	43.73 ± 0.11	58.72	58.38	% cell viability HEK293 ([3]; concentration 80 (μM)): 51.45%; % cell viability HEK293 ([3]; concentration 100 (μM)): 49.00%; % cell viability HEK293 ([3]; concentration 150 (μM)): 39.29%
2-(4-Isobutyl phenyl)-N′-(4-(2-oxo-2-(2-(−3,4,5-trimethoxybenzylidene)hydrazinyl)ethoxy)benzylidene)propanehydrazide [5g]	–	–	–	–	–	–	–	–	–	–	–	–	56.40	47.40	39.45	33.32	30.90	39.94 ± 0.16	86.66	75.46	% cell viability HEK293 ([3]; concentration 80 (μM)): 62.21%; % cell viability HEK293 ([3]; concentration 100 (μM)): 62.12%; % cell viability HEK293 ([3]; concentration 150 (μM)): 56.11%
CC(C)Cc1ccc(C(C)C(=O)NN=Cc2ccc(OCC(=O)NN=Cc3ccc(O)cc3O)cc2)cc1 (stereo not shown) [5e, N′-(4-(2-(2-(2,4-Dihydroxybenzylidene)hydrazinyl)-2-oxoethoxy)benzylidene)-2-(4-isobutylphenyl)propanehydrazide]	43.4	41	39.9	28.5	27.5	5.75 ± 0.43	69.4	69.1	67.9	62.1	50.8	lower cytotoxicity	–	–	–	–	–	–	–	–	–

— article PMC10764114 (ACS Omega, 2023)
